For data set [1], the system named is HepG2. As to the kind of experiment: (§1) Compound tested for anti-HBV (hepatitis B virus) activity in HepG2 2.2.15 cell line. It is filed as functional, cell-based. Particulars: Homo sapiens. The method in brief:
(§2)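 HBV-producing HepG2 2.2.15 cells cultured in DMEM/10% FBS with 400 μg/mL G418, seeded at 1.5 × 10⁴ cells/well and grown 2 days to 80–90% confluence. Medium then switched to 2% FBS. Compounds at 0–100 μM (fivefold steps) added every other day for 9 days. Day-10 supernatant boiled, serially diluted and HBV DNA quantified by TaqMan real-time PCR (40 cycles) to derive EC50.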

Data set [2] deals with HepG2. As to the kind of experiment: Cytotoxic activity in HepG2 2.2.15 cell line. Particulars: Homo sapiens. It is filed as functional.
Data set [3] has as its system HepG2. The data set is described as §1. It is filed as functional. Conditions: Homo sapiens. The method in brief: as §2
Data set [4] in a line: Oral bioavailability in rat. Particulars: in vivo. It is filed as ADME, organism-based.
The subject of data set [5] is Human immunodeficiency virus 1. As to the kind of experiment: Concentration required for inhibition of replication of human immunodeficiency virus (HIV-1). It counts as functional.
Data set [6] deals with Human alphaherpesvirus 1. The data set can be described thus: […] of herpes simplex virus (HSV-1).

Bounds are passed on as bounds.

In the case of `Nc1ncnc2c1ncn2CC1(OCP(=O)(O)O)CC1`, in data set [1], a half-maximal response (EC50) required 8 µM. The compound further returned a CC50 in data set [2] of more than 1000 µM.
In turn, `Cc1nc(N)nc2c1ncn2CC1(OCP(=O)(O)O)CC1` returned an EC50 in data set [1] of 8 µM. For the same compound, the CC50 in data set [2] was more than 1000 µM.
In data set [1], `Nc1ncnc2c1ncn2CCOCP(=O)(O)O` [ADEFOVIR] showed a concentration giving a half-maximal response (EC50) of 2 µM. The 80% effect level in data set [3] (EC80) was put at 44 µM.
`Nc1nc(Cl)c2ncn(CC3(OCP(=O)(O)O)CC3)c2n1` had an EC50 in data set [1] of 1.5 µM. Moreover, the EC80 in data set [3] amounted to 7.5 µM. The same compound displayed a CC50 in data set [2] of more than 1000 µM.
With `Nc1ncc2ncn(CC3(OCP(=O)(O)O)CC3)c2n1` [BESIFOVIR], the bioavailability in data set [4] is more than 5%. For the same compound, in data set [1], the EC50 was 4 µM. The compound further had a CC50 in data set [2] of more than 1000 µM.
With `Cc1cn(CC2(OCP(=O)(O)O)CC2)c(=O)[nH]c1=O`, the EC50 in data set [1] was more than 30 µM. Further, the cytotoxic concentration (CC50) in data set [2] was more than 1000 µM.
Taken in the same sequence, the figures for `CCNc1nc(N)nc2c1ncn2CC1(OCP(=O)(O)O)CC1` were more than 30 µM and more than 1000 µM.
In the case of `Nc1nc(O)c2ncn(CC3(OCP(=O)(O)O)CC3)c2n1` [LB80317], in data set [1], the EC50 was found to be 0.5 µM. In addition, the Inhibition in data set [5] and in data set [6] was more than 30 µM in each case. Moreover, it took 2.3 µM to reach the 80% level in data set [3] (EC80). Besides, the CC50 in data set [2] is more than 1000 µM.
As to `CCOc1nc(N)nc2c1ncn2CC1(OCP(=O)(O)O)CC1`, the EC50 in data set [1] turned out to be 0.5 µM. Further, it took 3 µM to reach the 80% level in data set [3] (EC80). In data set [2], the CC50 was more than 1000 µM.

The record behind these values is ChEMBL document CHEMBL1148462, “A novel class of phosphonate nucleosides. 9-[(1-phosphonomethoxycyclopropyl)methyl]guanine as a potent and selective anti-HBV agent” (J Med Chem, 2004).
